According to PMC9054070 (RSC Advances, 2020):
Several values for one entry are separate records, joined by “and”; a condition that tells them apart may be missing. Equal values may be shown once. Read-outs that look alike come from different tables or passages of the source.

What was measured:
MCF-7 cell line = experiment: Cytotoxic screening using MTT assay, MCF-7; format: cell-based
Summary of the method: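 MTT cytotoxicity read-out on MCF-7 cells; IC50 from a sigmoidal log-concentration curve; 5-fluorouracil run alongside as reference drug.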

HepG2 cell line = experiment: Cytotoxic screening using MTT assay, HepG2; format: cell-based; conditions: Homo sapiens, HepG2, 48 h, read-out: IC50 (μM) HepG2
normal cell line GMSC = experiment: Cytotoxic screening using MTT assay, normal cell line GMSC; format: cell-based; conditions: read-out: IC50 (μM) GMSC
[1] = system: Ehrlich Ascites Carcinoma (EAC); experiment: In vivo anti-tumor activity in EAC-bearing mice; conditions: for percentage MST ratio (T/C%) / percentage increase in life span (ILS%): compared to EAC control; for percentage cell growth inhibition (CGI%) / tumor volume / total tumor cell count / packed cell volume (PCV%): day 18; for tumor volume: EAC control 19.5 mL; for total tumor cell count: EAC control 19.9; for packed cell volume (PCV%): EAC control 36.72%
[2] = Homo sapiens, MCF7, 48 h, read-out: IC50 (μM) MCF-7, MTT assay, 48 h treatment
[3] = read-out: IC50 (μM) MCF-7, MTT assay, 48 h treatment

Row | SMILES | IC50 (MCF-7 cell line; [2]) [µM] | IC50 (HepG2 cell line) [µM] | IC50 (normal cell line GMSC; 48 h) [µM] | other results
1 | CCOC(=O)Cn1ncc2c3ccccc3n(CC(=O)OCC)c2c1=O [Compound 11, Diethyl 2,2′-(4-oxo-3H-pyridazino[4,5-b]indole-3,5(4H)-diyl)diacetate] | 9.07 | 18.8 | > 50 | 
2 | N#CCCn1ncc2c3ccccc3n(CCC#N)c2c1=O [Compound 3, 3,3′-(4-oxo-3H-pyridazino[4,5-b]indole-3,5(4H)-diyl)dipropanenitrile] |  | > 50 |  | 
3 | C=CCn1c2ccccc2c2cn[nH]c(=O)c21 [Compound 5, 5-Allyl-3,5-dihydro-4H-pyridazino[4,5-b]indol-4-one] | > 50 | > 50 | > 50 | 
4 | C=CCn1ncc2c3ccccc3n(CC=C)c2c1=O [Compound 8, 3,5-Diallyl-3,5-dihydro-4H-pyridazino[4,5-b]indol-4-one] | 17 |  |  | 
5 | O=c1[nH]cc(F)c(=O)[nH]1 [Compound 5-FU, reference compound] |  |  |  | IC50 (MCF-7 cell line; [3]): 6.98 µM; IC50 (normal cell line GMSC; MTT assay, 48 h treatment, normal cell line): > 50 µM; percentage MST ratio (T/C%) ([1]; EAC-bearing mice): 166%; percentage increase in life span (ILS%) ([1]; EAC-bearing mice): 66%; percentage cell growth inhibition (CGI%) ([1]; ascetic peritoneal fluid): 38.67%; tumor volume ([1]; ascetic peritoneal fluid): 12.6 mL; total tumor cell count ([1]; ascetic peritoneal fluid): 12.2 × 10^7 cells per mL; packed cell volume (PCV%) ([1]; ascetic peritoneal fluid): 23.78%
6 | NNC(=O)Cn1c2ccccc2c2cn[nH]c(=O)c21 [Compound 12, 2-(4-Oxo-3,4-dihydro-5H-pyridazino[4,5-b]indol-5-yl)acetohydrazide] | 4.24 | 12.8 | > 50 | IC50 (MCF-7 cell line; [3]): 4.25 µM; percentage MST ratio (T/C%) ([1]; EAC-bearing mice): 172%; percentage increase in life span (ILS%) ([1]; EAC-bearing mice): 72%; percentage increase in body weight (IBW%) ([1]; EAC-bearing mice, untreated EAC control 43.65%): 19.27% and 15.56%; percentage cell growth inhibition (CGI%) ([1]; ascetic peritoneal fluid): 50.74%; percentage of viable cells ([1]; ascetic peritoneal fluid, day 18, trypan blue exclusion, EAC control 91.9%): 59.6%; tumor volume ([1]; ascetic peritoneal fluid): 11.9 mL; total tumor cell count ([1]; ascetic peritoneal fluid): 9.8 × 10^7 cells per mL; packed cell volume (PCV%) ([1]; ascetic peritoneal fluid): 19.32%
7 | CCOC(=O)Cn1c2ccccc2c2cn[nH]c(=O)c21 [Compound 10, Ethyl 2-(4-oxo-3,4-dihydro-5H-pyridazino[4,5-b]indol-5-yl)acetate] | 12.4 | 36.7 | > 50 | 
8 | O=c1[nH]ncc2c1[nH]c1ccccc12 [Compound 2, 3,5-Dihydro-4H-pyridazino[4,5-b]indol-4-one] | 9.43 | 22.8 |  | 
9 | O=c1[nH]ncc2c3ccccc3n(Cc3ccccc3)c12 [Compound 6, 5-Benzyl-3,5-dihydro-4H-pyridazino[4,5-b]indol-4-one] | 29.5 |  | > 50 | 
10 | O=c1c2c(cnn1Cc1ccccc1)c1ccccc1n2Cc1ccccc1 [Compound 9, 3,5-Dibenzyl-3,5-dihydro-4H-pyridazino[4,5-b]indol-4-one] | > 50 |  |  | 
